In article PMC10895701 (Nature structural & molecular biology, 2023):

Experiments:
OCT1CS [1] = test: 3H-MPP+ uptake in X. laevis oocytes expressing OCT1CS; type: cell-based; settings: 30 min uptake
How it was run: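 Xenopus laevis oocytes injected with 30 ng cRNA, expressed 2–4 days at 17°C. Uptake of 3H-MPP+ (specific radioactivity 0.06 Ci/mmol) over a concentration series, 30 min uptake. Background corrected with water-injected oocytes; radioactivity counted. Kt fitted, reported ± s.e.m.; n=3 biologically independent replicates.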

OCT1CS [2] = test: 14C-metformin uptake in oocytes expressing OCT1CS; type: cell-based
WT hOCT1 = settings: cited from earlier work

Row | SMILES | Michaelis constant for transport (Kt) for MPP+ transport (OCT1CS [1]) | Kt for metformin (OCT1CS [2]) | Kt for metformin, previous reports (WT hOCT1)
1 | C[n+]1ccc(-c2ccccc2)cc1 [MPP^+, 1-methyl-4-phenylpyridinium] | ~ 50 μM |  | 
2 | CN(C)C(=N)N=C(N)N [metformin] |  | ~ 3 mM | 1 to 5 mM
